# Tests used:
# Type in all cases: subcellular
# [1] = molecular target: Dual specificity mitogen-activated protein kinase kinase 3 (Homo sapiens, UniProt P46734); assay: Inhibition of MAP2K3 in human HeLa cells lysate pre incubated for 15 mins followed by ADP acyl phosphate probe addition and measured after 10 mins by LC-MS/MS analysis
# [2] = Inhibition of PRKX/PRKY in human HeLa cells lysate pre incubated for 15 mins followed by ADP acyl phosphate probe addition and measured after 10 mins by LC-MS/MS analysis
# [3] = molecular target: Cyclin-dependent kinase 2 (Homo sapiens, UniProt P24941); assay: Inhibition of CDK2 in human HeLa cells lysate at 50 uM pre incubated for 15 mins followed by ADP acyl phosphate probe addition and measured after 10 mins by LC-MS/MS analysis relative to control; conditions: time 25.0 min
# How it was run: (§1)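 KiNativ profiling in HeLa lysate (5 mg/mL total protein). Lysate incubated 15 min with inhibitor at 50, 10, 2, 0.8 or 0 μM. ATP or ADP acylphosphate probe then added (5 μM final) and reacted 10 min. Reaction stopped with urea and analysed by targeted MS, using up to four fragment ions per kinase peptide-probe conjugate. % inhibition taken against untreated lysate. Run in duplicate.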
# [4] = molecular target: Serine/threonine-protein kinase Chk2 (Homo sapiens, UniProt O96017); assay: Inhibition of CHK2 in human HeLa cells lysate at 10 uM pre incubated for 15 mins followed by ADP acyl phosphate probe addition and measured after 10 mins by LC-MS/MS analysis relative to control; conditions: time 25.0 min
# Serine/threonine-protein kinase Chk2, sequence (O96017 whole entry): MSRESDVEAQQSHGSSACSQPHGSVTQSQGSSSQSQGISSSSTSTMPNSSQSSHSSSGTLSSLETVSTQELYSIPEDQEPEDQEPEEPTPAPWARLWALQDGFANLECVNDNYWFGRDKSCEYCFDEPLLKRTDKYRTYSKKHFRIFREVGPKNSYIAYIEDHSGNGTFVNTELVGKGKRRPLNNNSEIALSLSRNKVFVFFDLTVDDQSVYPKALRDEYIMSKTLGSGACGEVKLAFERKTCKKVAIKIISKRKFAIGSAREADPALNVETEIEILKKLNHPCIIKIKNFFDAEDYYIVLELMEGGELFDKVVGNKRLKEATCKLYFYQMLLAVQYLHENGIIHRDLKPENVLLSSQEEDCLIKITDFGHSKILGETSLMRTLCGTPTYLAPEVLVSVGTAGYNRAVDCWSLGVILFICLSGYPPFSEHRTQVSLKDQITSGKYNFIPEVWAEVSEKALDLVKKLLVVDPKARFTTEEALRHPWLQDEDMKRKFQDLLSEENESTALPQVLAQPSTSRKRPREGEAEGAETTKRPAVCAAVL
# [5] = molecular target: Serine/threonine-protein kinase B-raf (Homo sapiens, UniProt P15056); assay: Inhibition of BRAF in human HeLa cells lysate at 10 uM pre incubated for 15 mins followed by ADP acyl phosphate probe addition and measured after 10 mins by LC-MS/MS analysis relative to control; conditions: time 25.0 min
# Serine/threonine-protein kinase B-raf, sequence (P15056 whole entry, the tested form may be a part): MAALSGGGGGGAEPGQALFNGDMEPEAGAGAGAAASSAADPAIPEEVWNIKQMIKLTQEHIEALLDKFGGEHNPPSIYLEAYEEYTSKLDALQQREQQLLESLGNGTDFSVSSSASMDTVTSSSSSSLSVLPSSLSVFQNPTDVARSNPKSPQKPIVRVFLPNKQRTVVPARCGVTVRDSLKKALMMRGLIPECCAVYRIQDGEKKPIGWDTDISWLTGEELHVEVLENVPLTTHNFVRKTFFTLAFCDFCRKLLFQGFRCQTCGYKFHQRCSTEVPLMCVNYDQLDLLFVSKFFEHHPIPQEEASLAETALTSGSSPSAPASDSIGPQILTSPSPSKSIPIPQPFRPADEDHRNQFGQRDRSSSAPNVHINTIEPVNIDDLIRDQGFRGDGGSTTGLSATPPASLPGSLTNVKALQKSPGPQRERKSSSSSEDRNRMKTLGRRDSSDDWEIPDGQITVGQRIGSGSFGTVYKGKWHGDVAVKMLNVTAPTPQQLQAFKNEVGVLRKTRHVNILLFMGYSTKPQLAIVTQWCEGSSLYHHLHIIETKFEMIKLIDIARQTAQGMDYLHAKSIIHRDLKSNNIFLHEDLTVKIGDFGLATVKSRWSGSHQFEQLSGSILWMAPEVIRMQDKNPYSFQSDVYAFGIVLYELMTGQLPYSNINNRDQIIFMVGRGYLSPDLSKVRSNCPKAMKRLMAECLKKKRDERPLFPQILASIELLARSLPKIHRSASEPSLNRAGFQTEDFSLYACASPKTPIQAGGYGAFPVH
# How it was run: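 KiNativ-type profiling in HeLa lysate (5 mg/mL total protein). Lysate preincubated 15 min with inhibitor at 50, 10, 2, 0.8 or 0 μM, then ATP or ADP acylphosphate probe added (5 μM final) for 10 min. Reaction stopped with urea and analysed by targeted MS, using up to four fragment ions per kinase peptide-probe conjugate. % inhibition calculated against untreated lysate. Duplicate reactions.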
# [6] = molecular target: T1, Serine/threonine-protein kinase D3 (Homo sapiens) (UniProt O94806); assay: Inhibition of PKD3 in human HeLa cells lysate at 2 uM pre incubated for 15 mins followed by ADP acyl phosphate probe addition and measured after 10 mins by LC-MS/MS analysis relative to control; conditions: time 25.0 min
# T1 sequence (whole entry): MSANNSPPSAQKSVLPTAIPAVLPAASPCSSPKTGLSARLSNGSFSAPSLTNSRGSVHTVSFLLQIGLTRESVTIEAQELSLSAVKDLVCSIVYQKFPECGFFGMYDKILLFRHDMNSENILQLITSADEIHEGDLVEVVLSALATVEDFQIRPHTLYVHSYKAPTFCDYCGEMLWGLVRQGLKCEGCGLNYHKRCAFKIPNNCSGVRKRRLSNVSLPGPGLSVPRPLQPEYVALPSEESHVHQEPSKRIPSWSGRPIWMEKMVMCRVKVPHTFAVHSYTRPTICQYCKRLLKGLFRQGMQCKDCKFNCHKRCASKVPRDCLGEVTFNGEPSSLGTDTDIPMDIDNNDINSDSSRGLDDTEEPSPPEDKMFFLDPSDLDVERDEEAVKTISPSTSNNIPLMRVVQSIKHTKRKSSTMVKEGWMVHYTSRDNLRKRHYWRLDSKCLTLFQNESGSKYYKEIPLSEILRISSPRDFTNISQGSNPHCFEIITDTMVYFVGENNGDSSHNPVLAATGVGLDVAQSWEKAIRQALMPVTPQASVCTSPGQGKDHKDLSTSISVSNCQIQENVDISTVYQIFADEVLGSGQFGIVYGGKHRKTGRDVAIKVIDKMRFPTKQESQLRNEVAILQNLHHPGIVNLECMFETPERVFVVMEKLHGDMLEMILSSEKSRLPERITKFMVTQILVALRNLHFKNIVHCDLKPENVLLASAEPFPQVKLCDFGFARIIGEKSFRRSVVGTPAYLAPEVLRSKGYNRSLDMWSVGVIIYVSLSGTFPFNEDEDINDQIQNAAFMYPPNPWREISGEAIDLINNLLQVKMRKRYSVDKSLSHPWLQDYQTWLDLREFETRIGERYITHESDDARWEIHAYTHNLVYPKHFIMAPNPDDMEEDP
# [7] = molecular target: T2, Serine/threonine-protein kinase Chk1 (Homo sapiens) (UniProt O14757); assay: Inhibition of CHK1 in human HeLa cells lysate at 50 uM pre incubated for 15 mins followed by ATP acyl phosphate probe addition and measured after 10 mins by LC-MS/MS analysis relative to control; conditions: time 25.0 min
# T2 sequence (whole entry): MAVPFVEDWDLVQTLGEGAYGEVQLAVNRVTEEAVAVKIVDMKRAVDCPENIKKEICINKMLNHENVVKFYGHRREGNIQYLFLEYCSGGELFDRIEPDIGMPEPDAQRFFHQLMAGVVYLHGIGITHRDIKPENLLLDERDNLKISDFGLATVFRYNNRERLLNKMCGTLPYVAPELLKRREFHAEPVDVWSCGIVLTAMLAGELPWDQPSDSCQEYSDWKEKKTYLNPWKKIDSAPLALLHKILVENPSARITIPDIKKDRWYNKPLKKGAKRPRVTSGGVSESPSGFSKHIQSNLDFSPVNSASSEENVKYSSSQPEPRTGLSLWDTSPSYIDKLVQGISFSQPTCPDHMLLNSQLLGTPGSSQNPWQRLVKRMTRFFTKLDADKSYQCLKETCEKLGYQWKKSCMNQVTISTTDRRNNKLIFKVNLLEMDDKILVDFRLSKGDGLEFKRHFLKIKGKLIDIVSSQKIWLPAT
# [8] = molecular target: Cyclin-dependent kinase 7 (Homo sapiens, UniProt P50613); assay: Inhibition of CDK7 in human HeLa cells lysate at 50 uM pre incubated for 15 mins followed by ATP acyl phosphate probe addition and measured after 10 mins by LC-MS/MS analysis relative to control; conditions: time 25.0 min; how it was run: as §1
# Cyclin-dependent kinase 7, sequence (P50613 whole entry): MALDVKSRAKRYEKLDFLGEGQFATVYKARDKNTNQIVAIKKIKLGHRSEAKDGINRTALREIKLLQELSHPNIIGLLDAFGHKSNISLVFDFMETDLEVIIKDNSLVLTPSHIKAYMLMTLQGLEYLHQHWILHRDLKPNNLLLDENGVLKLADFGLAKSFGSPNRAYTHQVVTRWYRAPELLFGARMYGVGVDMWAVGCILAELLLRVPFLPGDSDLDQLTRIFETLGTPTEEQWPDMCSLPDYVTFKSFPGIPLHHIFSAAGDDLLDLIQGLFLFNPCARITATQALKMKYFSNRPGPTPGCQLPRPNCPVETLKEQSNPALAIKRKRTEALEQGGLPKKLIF
# [9] = molecular target: Mitogen-activated protein kinase kinase kinase 11 (Homo sapiens, UniProt Q16584); assay: Inhibition of MLK3 in human HeLa cells lysate at 50 uM pre incubated for 15 mins followed by ATP acyl phosphate probe addition and measured after 10 mins by LC-MS/MS analysis relative to control; conditions: time 25.0 min
# Mitogen-activated protein kinase kinase kinase 11, sequence (Q16584 whole entry, looked up): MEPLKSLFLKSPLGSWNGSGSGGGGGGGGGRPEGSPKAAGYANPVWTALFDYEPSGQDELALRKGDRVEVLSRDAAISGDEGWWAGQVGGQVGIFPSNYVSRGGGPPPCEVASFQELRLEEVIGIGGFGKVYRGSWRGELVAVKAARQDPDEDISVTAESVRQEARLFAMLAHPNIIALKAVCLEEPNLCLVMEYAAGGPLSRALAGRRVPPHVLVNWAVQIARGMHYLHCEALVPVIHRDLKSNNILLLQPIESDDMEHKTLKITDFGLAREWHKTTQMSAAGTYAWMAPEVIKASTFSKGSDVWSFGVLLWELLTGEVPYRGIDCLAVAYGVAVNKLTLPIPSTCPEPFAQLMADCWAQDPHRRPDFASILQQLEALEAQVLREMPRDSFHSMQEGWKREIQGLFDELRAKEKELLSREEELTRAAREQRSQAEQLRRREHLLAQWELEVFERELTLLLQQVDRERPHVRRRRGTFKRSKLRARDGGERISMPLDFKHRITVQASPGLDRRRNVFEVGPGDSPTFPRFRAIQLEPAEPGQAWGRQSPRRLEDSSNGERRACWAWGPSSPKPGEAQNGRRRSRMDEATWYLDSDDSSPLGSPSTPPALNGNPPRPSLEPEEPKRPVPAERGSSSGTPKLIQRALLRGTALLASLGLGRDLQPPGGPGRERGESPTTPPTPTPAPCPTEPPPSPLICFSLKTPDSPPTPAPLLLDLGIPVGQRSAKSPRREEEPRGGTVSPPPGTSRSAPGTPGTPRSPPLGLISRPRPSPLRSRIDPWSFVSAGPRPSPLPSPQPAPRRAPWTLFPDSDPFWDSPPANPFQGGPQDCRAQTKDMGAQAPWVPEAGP
# Dual specificity mitogen-activated protein kinase kinase 3, sequence (P46734 whole entry): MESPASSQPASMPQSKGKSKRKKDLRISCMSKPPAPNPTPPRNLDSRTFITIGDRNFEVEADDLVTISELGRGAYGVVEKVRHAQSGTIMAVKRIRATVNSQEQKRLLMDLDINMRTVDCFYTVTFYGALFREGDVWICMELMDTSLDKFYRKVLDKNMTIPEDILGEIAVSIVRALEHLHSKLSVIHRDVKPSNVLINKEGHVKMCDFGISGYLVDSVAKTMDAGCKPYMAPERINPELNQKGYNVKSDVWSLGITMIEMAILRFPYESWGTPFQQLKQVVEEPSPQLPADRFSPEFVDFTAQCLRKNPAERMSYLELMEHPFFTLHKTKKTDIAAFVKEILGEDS
smiles,measurement,setting,value
CCOc1cc(N2CCC(O)CC2)ccc1Nc1ncc2c(n1)N(C)c1ccccc1C(=O)N2C,IC50,[1],> 50 µM
same,IC50,[2],> 50 µM
same,inhibition,[3],-3.2%
same,inhibition,[4],1.1%
same,inhibition,[5],2.3%
same,inhibition,[6],5.5%
same,inhibition,[7],-0.4%
same,inhibition,[8],-0.5%
same,inhibition,[9],-7.8%
